Consider two compounds from BindingDB's records for doi:10.1021/acs.jmedchem.8b00139 (University Park Nottingham, 2018).

The target in the test is P2Y purinoceptor 2 (Homo sapiens, UniProt P41231). In words: Displacement of (E)-2-((5-(7-Chloro-2-((3-((2-(6-(3-(5,5-difluoro-7,9-dimethyl-5H-5-lambda4,6-lambda4-dipyrrolo[1,2-c:2,1-f ][1,3,2]diazaborinin-3-yl)-propanamido)hexanamido)ethyl)amino)-3-oxopropyl)amino)-4Hbenzo[5,6]cyclohepta[1,2-d]thiazol-4-yl)-2-oxo-4-thioxo-3,4-dihydropyrimidin-1(2H)-yl)methyl)-N-(1H-tetrazol-5-yl)thiazole-4-carboxamide from human N-terminal NLuc-tagged P2Y2R expressed in human 1321N1 cells incubated for 1 hr by furimazine-based NanoBRET assay. The procedure, abridged: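 Competition binding in 1321N1 cells expressing N-terminal NanoLuc-hP2Y2R. The fluorescent tracer was used at 1 µM (or the bodipy A tracer at 100 nM) against increasing concentrations of unlabeled ligand. After furimazine addition the BRET signal was read and pKi estimated; mean ± SEM of separate experiments.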
On the technique in general: In BRET a luciferase serves as donor, and the signal depends on an acceptor being close.

Sequence of P2Y purinoceptor 2 (P41231 whole entry): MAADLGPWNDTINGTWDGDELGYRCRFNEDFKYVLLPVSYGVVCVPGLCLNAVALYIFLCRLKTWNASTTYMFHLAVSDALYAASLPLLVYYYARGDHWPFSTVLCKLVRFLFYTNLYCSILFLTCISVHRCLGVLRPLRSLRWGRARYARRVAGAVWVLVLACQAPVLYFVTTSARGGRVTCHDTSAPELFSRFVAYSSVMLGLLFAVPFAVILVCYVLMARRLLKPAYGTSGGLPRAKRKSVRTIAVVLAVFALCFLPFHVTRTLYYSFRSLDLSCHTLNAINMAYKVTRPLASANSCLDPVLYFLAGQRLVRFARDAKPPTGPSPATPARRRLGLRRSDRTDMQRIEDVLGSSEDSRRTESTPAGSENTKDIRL

Turning to `CCOCCNc1nc2c(s1)C=Cc1cc(Cl)ccc1[C@H]2c1cn(C)c(=O)[nH]c1=S`, the Ki (commonly the equilibrium dissociation constant of an inhibitor or competing ligand from its target) was 275 nM.

As to `CCOCCNc1nc2c(s1)C=Cc1cc(Cl)ccc1[C@@H]2c1cn(C)c(=O)[nH]c1=S`, the affinity, expressed as Ki, was 5250 nM.
